# Data from ChEMBL document CHEMBL4138152, “Exploring the tetrahydroisoquinoline thiohydantoin scaffold blockade the androgen receptor as potent anti-prostate cancer agents” (Eur J Med Chem, 2018).
# The source made the active and inactive calls. The calls are words filed in the database; no cut-off is given here.
# Key:
# [1] = system: LNCaP; test: Antiproliferative activity against human LNCAP cells after 3 days by MTT assay; type: functional, cell-based; details: 72 h
# In short: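 LNCaP cells kept in RPMI-1640 with 10% FBS, 37 °C, 5% CO2. Seeded at 10,000 cells/well and left 24 h. Serial dilutions of compound or DMSO added, then 3 d incubation. MTT (5 mg/mL) added for 4 h, crystals dissolved in DMSO, absorbance read at 492 nm. Triplicate or more; IC50 reported as mean.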
# [2] = system: DU-145; test: Antiproliferative activity against human DU145 cells after 3 days by MTT assay; type: functional, cell-based; details: DU-145, 72 h
# In short: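 DU145 cells kept in RPMI-1640 with 10% FBS, 37 °C, 5% CO2. Seeded at 7,000 cells/well and left 24 h. Serial dilutions of compound or DMSO added, then 3 d incubation. MTT (5 mg/mL) added for 4 h, formazan dissolved in DMSO, absorbance read at 492 nm. Triplicate or more; IC50 reported as mean.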
# [3] = target: T1, Androgen receptor (Homo sapiens) (UniProt P10275); details: at 10 µM
# T1 sequence (whole entry): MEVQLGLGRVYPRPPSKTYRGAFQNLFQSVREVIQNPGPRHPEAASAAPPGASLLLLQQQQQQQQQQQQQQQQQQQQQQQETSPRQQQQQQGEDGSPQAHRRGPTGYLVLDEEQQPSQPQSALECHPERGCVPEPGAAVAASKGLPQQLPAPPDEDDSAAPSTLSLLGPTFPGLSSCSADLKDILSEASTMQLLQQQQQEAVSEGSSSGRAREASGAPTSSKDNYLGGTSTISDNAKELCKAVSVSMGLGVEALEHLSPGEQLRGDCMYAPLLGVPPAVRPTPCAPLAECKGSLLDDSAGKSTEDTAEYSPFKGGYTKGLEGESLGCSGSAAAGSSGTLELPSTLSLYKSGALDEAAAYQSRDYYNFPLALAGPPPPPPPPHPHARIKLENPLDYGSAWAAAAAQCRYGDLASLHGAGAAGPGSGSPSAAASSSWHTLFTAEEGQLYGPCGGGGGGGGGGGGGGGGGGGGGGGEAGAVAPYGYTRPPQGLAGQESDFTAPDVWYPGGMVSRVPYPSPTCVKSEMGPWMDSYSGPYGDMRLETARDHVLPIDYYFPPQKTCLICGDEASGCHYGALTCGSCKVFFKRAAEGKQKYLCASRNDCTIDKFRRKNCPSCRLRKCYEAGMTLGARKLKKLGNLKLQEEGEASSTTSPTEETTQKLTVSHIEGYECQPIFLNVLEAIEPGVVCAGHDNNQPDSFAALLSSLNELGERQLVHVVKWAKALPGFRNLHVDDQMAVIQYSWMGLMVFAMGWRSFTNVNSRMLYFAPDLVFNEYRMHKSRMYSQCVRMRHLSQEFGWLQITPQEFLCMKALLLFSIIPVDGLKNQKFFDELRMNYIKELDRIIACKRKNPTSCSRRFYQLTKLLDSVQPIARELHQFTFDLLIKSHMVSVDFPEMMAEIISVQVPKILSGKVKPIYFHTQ
# [4] = Cmax in rat administered via gavage by HPLC-MS/MS method; type: ADME, organism-based; details: in vivo, po
# In short: (§1)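 Rats 180–220 g, n = 3 per group; compound dissolved in water, single gavage dose of 5.0 mg/kg. Plasma quantified by HPLC-MS/MS. Parameters derived from mean plasma concentration by noncompartmental analysis.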
# [5] = Tmax in rat administered via gavage by HPLC-MS/MS method; type: ADME, organism-based; details: in vivo, po; in short: as §1
# [6] = target: T2, Androgen receptor (Homo sapiens, UniProt P10275); type: cell-based
# T2 sequence (P10275 whole entry): T1 sequence (whole entry)
# [7] = Elimination half life in rat administered via gavage by HPLC-MS/MS method; type: ADME, organism-based; details: in vivo, po, read-out: beta t1/2 (converted); in short: as §1
# [8] = Clearance in rat administered via gavage by HPLC-MS/MS method; type: ADME, organism-based; details: in vivo, po; in short: as §1
# [9] = AUC (0 to t) in rat administered via gavage by HPLC-MS/MS method; type: ADME, organism-based; details: in vivo, po; in short: as §1
# [10] = target: T1, Androgen receptor (Homo sapiens); details: at 10 µM; remark: listed apart in the source
SMILES,IC50 [1],IC50 [2],inhibition [3],Cmax [4],Tmax [5],IC50 [6],half-life [7],CL/F [8],AUC(0-t) [9],inhibition [10]
CC(=O)Nc1ccc2c(c1)CN1C(=S)N(c3ccc(C#N)c(C(F)(F)F)c3)C(=O)C1C2 (stereo unspecified),83.8 µM,> 200 µM,25%,,,,,,,
COc1c(Br)cc2c(c1Br)CN1C(=S)N(c3ccc(C#N)c(C(F)(F)F)c3)C(=O)C1C2 (stereo unspecified),19.1 µM,33.8 µM,4.6%,,,,,,,
N#Cc1ccc(N2C(=O)C3Cc4ccccc4N3C2=S)cc1C(F)(F)F (stereo unspecified),15.3 µM,,,452 ng/mL,2 h,18.7 µM,10.4 h,26.5 mL/min/kg,2860 ng·h/mL,
CCCC(=O)Nc1ccc2c(c1)CN1C(=S)N(c3ccc(C#N)c(C(F)(F)F)c3)C(=O)C1C2 (stereo unspecified),10.8 µM,> 200 µM,45.5%,,,,,,,
CCOC(=O)Nc1ccc2c(c1)CN1C(=S)N(c3ccc(C#N)c(C(F)(F)F)c3)C(=O)C1C2 (stereo unspecified),6.3 µM,90.1 µM,45.4%,641 ng/mL,2 h,,34.4 h,9.5 mL/min/kg,7030 ng·h/mL,
CNC(=O)c1cc2c(cc1F)CC1C(=O)N(c3ccc(C#N)c(F)c3)C(=S)N1C2 (stereo unspecified),116 µM,85.4 µM,26.7%,,,,,,,
N#Cc1ccc(N2C(=O)C3Cc4cc(N)ccc4CN3C2=S)cc1C(F)(F)F (stereo unspecified),73 µM,> 200 µM,14.2%,,,,,,,
CCOC(=O)Nc1cc2c(cc1F)CC1C(=O)N(c3ccc(C#N)c(C(F)(F)F)c3)C(=S)N1C2 (stereo unspecified),13.4 µM,> 200 µM,85.1%,2290 ng/mL,4 h,7.39 µM,24.7 h,2.43 mL/min/kg,30000 ng·h/mL,Active
CNC(=O)c1ccc(N2C(=S)N(c3ccc(C#N)c(C(F)(F)F)c3)C(=O)C2(C)C)cc1F [ENZALUTAMIDE],12.5 µM,46.1 µM,,,,,,,,
N#Cc1ccc(N2C(=O)C3Cc4ccc(O)cc4CN3C2=S)cc1C(F)(F)F (stereo unspecified),50.7 µM,> 200 µM,85.7%,,,,,,,
CS(=O)(=O)Nc1ccc2c(c1)CN1C(=S)N(c3ccc(C#N)c(C(F)(F)F)c3)C(=O)C1C2 (stereo unspecified),31.1 µM,> 200 µM,13.6%,,,,,,,
N#Cc1ccc(N2C(=O)C3Cc4ccc(N)cc4CN3C2=S)cc1C(F)(F)F (stereo unspecified),18.9 µM,89.7 µM,37.8%,,,,,,,
CCCCS(=O)(=O)Nc1ccc2c(c1)CN1C(=S)N(c3ccc(C#N)c(C(F)(F)F)c3)C(=O)C1C2 (stereo unspecified),3.12 µM,> 200 µM,29.5%,,,,,,,
N#Cc1ccc(N2C(=O)C3Cc4ccc([N+](=O)[O-])cc4CN3C2=S)cc1C(F)(F)F (stereo unspecified),43 µM,> 200 µM,59.8%,,,,,,,
N#Cc1ccc(N2C(=O)C3Cc4cc(I)c(O)c(I)c4CN3C2=S)cc1C(F)(F)F (stereo unspecified),16.3 µM,22.1 µM,27.3%,,,,,,,
CC(C)(C)C(=O)Nc1ccc2c(c1)CN1C(=S)N(c3ccc(C#N)c(C(F)(F)F)c3)C(=O)C1C2 (stereo unspecified),21.2 µM,83.2 µM,inactive,,,,,,,

SMILES,IC50 [1],IC50 [2],inhibition [3],Cmax [4],Tmax [5],IC50 [6],half-life [7],CL/F [8],AUC(0-t) [9],inhibition [10]
N#Cc1ccc(N2C(=O)C3Cc4cc(Br)c(O)c(Br)c4CN3C2=S)cc1C(F)(F)F (stereo unspecified),11.1 µM,11.4 µM,6.1%,,,,,,,
CCC(=O)Nc1ccc2c(c1)CN1C(=S)N(c3ccc(C#N)c(C(F)(F)F)c3)C(=O)C1C2 (stereo unspecified),19.5 µM,> 200 µM,4.5%,,,,,,,
COc1ccc2c(c1)CN1C(=S)N(c3ccc(C#N)c(C(F)(F)F)c3)C(=O)C1C2 (stereo unspecified),100 µM,60.4 µM,inactive,,,,,,,
N#Cc1ccc(N2C(=O)C3Cc4ccccc4CN3C2=S)cc1F (stereo unspecified),70.3 µM,37.1 µM,inactive,,,,,,,
CNC(=O)c1cc2c(cc1F)CC1C(=O)N(c3ccc(C#N)c(C(F)(F)F)c3)C(=S)N1C2 (stereo unspecified),28.1 µM,> 200 µM,47.1%,,,,,,,
N#Cc1ccc(N2C(=O)C3Cc4ccc(OC5CCCCC5)cc4CN3C2=S)cc1C(F)(F)F (stereo unspecified),8.5 µM,98.1 µM,61.6%,,,,,,,
CCCOc1ccc2c(c1)CN1C(=S)N(c3ccc(C#N)c(C(F)(F)F)c3)C(=O)C1C2 (stereo unspecified),11.6 µM,62.3 µM,54%,,,,,,,
N#Cc1ccc(N2C(=O)C3Cc4cc([N+](=O)[O-])ccc4CN3C2=S)cc1C(F)(F)F (stereo unspecified),56.4 µM,> 200 µM,inactive,,,,,,,
N#Cc1ccc(N2C(=O)C3Cc4cc(Cl)c(O)c(Cl)c4CN3C2=S)cc1C(F)(F)F (stereo unspecified),14 µM,17.1 µM,36%,,,,,,,
CCOc1ccc2c(c1)CN1C(=S)N(c3ccc(C#N)c(C(F)(F)F)c3)C(=O)C1C2 (stereo unspecified),22.6 µM,40.9 µM,47.1%,,,,,,,
CC(C)Oc1ccc2c(c1)CN1C(=S)N(c3ccc(C#N)c(C(F)(F)F)c3)C(=O)C1C2 (stereo unspecified),8.6 µM,91.6 µM,45.4%,,,,,,,
N#Cc1ccc(N2C(=O)C3Cc4ccccc4CN3C2=S)cc1C(F)(F)F (stereo unspecified),31.1 µM,> 200 µM,89%,387 ng/mL,2 h,,5.13 h,20.5 mL/min/kg,3860 ng·h/mL,
CCOC(=O)CCCOc1c(Br)cc2c(c1Br)CN1C(=S)N(c3ccc(C#N)c(C(F)(F)F)c3)C(=O)C1C2 (stereo unspecified),6.3 µM,21.9 µM,inactive,,,,,,,
CCOC(=O)CCCOc1ccc2c(c1)CN1C(=S)N(c3ccc(C#N)c(C(F)(F)F)c3)C(=O)C1C2 (stereo unspecified),18.8 µM,15.4 µM,43.9%,,,,,,,
CC(C)COc1ccc2c(c1)CN1C(=S)N(c3ccc(C#N)c(C(F)(F)F)c3)C(=O)C1C2 (stereo unspecified),10.6 µM,52.6 µM,61.5%,,,,,,,
CC12Cc3ccccc3CN1C(=S)N(c1ccc(C#N)c(C(F)(F)F)c1)C2=O (stereo unspecified),65.3 µM,> 200 µM,26.2%,,,,,,,
